High-throughput results as filed in PubChem.
RORa inhibitor = inhibitors of human nuclear receptor RORA; CHO-K1 Gal4-RORA LBD luciferase reporter, luminescence; hit rate 0.43% among 65,000; P35398; AID 561; inhibition, % at 10 µM;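 active = inhibition above the mean of all tested compounds plus 3 SD, cut at about 52% in these data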
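Material: transiently transfected CHO-K1 cells, Gal4-DBD/human RORA-LBD fusion plus 5xGal4-luciferase reporter; doses: single concentration per compound, 10 µM final; incubation: 20 h at 37 °C; detection: luminescence from basal luciferase reporter expression; read-out: % inhibition of basal luciferase versus +RORA/-RORA DMSO controls; replication: tested once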
Numbers stand for hits. This is one part of a sample in which hits are shown more often than they occur.

`Cn1ncnc2c(=O)n(C)c(=O)nc1-2` gave RORa inhibitor 98.
CC[C@@H]1C(=O)OC[C@@H]1Cc1cncn1C was read as RORa inhibitor inactive.
Screening CCN(CC)CCCN=C(C)c1c(O)n(-c2ccccc2)c(=O)[nH]c1=O returned RORa inhibitor inactive.
For O=C(C1CCCO1)N1CCC2(CC1)OCCO2 (stereo unspecified) the results were RORa inhibitor inactive.
For CC(C)c1cccc(C(C)C)c1OCCn1ccnc1 the results were RORa inhibitor inactive.
For Cc1ccccc1-n1c(O)c(C=Nc2ccc(N(C)C)cc2)c(=O)[nH]c1=O the results were RORa inhibitor inactive.
Screening O=C1NC(=O)C(CCc2ccncc2)(C2CCCCC2)C(=O)N1 returned RORa inhibitor inactive.
Screening C[C@@]1(CO)[C@H](O)CC[C@@]2(C)[C@H]1CC[C@H]1C[C@@H]3C[C@@]12CC[C@]3(O)CO returned RORa inhibitor 82.
For Cc1sc2ncn(CC(=O)NCC(=O)N3CCC4(CC3)OCCO4)c(=O)c2c1C the results were RORa inhibitor inactive.
For O=C(CN1C2CCC1CC(O)(c1cccnc1)C2)Nc1ccc2c(c1)OCO2 (stereo unspecified) the results were RORa inhibitor inactive.
